Laboratory results: ChEMBL document CHEMBL3286260, “Guanidine-based α2-adrenoceptor ligands: Towards selective antagonist activity” (Eur J Med Chem, 2014)
Activity calls are given as the source filed them. The calls are words filed in the database; no cut-off is given here.

Key:
[1] = molecular target: T1, Alpha-2A adrenergic receptor (Homo sapiens) (UniProt P08913); test: Antagonist activity at alpha2-adrenergic receptor in prefrontal cortex of human brain assessed as effect on [35S]GTPgammaS binding after 120 mins by liquid scintillation spectrometric analysis; format: functional, tissue-based
T1 sequence (whole entry): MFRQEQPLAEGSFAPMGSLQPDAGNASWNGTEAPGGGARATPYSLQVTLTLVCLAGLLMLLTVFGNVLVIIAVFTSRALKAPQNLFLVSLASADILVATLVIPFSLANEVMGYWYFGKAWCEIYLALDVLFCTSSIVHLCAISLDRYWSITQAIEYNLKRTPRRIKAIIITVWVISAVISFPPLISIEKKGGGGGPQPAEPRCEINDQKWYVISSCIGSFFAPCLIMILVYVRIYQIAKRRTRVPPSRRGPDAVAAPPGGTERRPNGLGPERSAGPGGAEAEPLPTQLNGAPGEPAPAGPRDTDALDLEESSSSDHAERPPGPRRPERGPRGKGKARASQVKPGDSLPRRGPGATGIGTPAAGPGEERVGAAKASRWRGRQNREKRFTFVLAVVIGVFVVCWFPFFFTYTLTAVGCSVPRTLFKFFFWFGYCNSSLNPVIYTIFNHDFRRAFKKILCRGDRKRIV

[2] = molecular target: T2, Alpha-2A adrenergic receptor (Homo sapiens, UniProt P08913); test: Displacement of [3H]RX821002 from alpha2-adrenergic receptor in prefrontal cortex of human brain after 30 mins by liquid scintillation spectrometric analysis; format: tissue-based
T2 sequence (P08913 whole entry): T1 sequence (whole entry)

[3] = molecular target: T1, Alpha-2A adrenergic receptor (Homo sapiens); test: Antagonist activity at alpha2-adrenergic receptor in prefrontal cortex of human brain assessed as increase in UK14304 EC50 for [35S]GTPgammaS binding after 120 mins by liquid scintillation spectrometric analysis; format: functional, tissue-based
Summary of the method: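 Same [35S]GTPγS membrane assay (120 min, 30 °C, 0.5 nM radioligand, Mg/Na/GDP buffer pH 7.4). UK14304 concentration–response curves (10^-13 to 10^-4 M) run with or without test compound at 10^-5 M. Shift in agonist EC50 taken as the measure of antagonism. Bound label counted by liquid scintillation.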

SMILES	Activity [1]	Ki [2]	Activity [3]
N=C(Nc1ccccc1)Nc1ccc2c(c1)CCCC2	Active	263 nM	Active
CCCNC(=N)Nc1ccc(OCC)cc1	Active	4270 nM	–
CC1CN/C(=N/c2ccc3c(c2)CCCC3)N1 (centres undefined)	Active	1000 nM	–
N=C(Nc1ccccc1)Nc1ccc2c(c1)OCO2	–	4370 nM	–
CCOc1ccc(N=C2NCCN2)cc1	Active	79.4 nM	Active
CC1CN/C(=N/c2ccc(N(C)C)cc2)N1 (centres undefined)	–	3310 nM	–
CCOc1ccc(NC(=N)Nc2ccccc2)cc1	–	2240 nM	–
CCNc1ccc(/N=C2/NCC(C)N2)cc1 (centres undefined)	–	12300 nM	–
c1coc(C2CN/C(=N/c3ccc4c(c3)CCCC4)N2)c1 (centres undefined)	Active	692 nM	–
N=C(NCCO)Nc1ccc2c(c1)OCO2	Active	11700 nM	–
CCOc1ccc(NC(=N)N)cc1	Active	141 nM	Active
CCNc1ccc(/N=C(/N)NCc2ccco2)cc1	Active	1070 nM	–
CN(C)c1ccc(NC(=N)Nc2ccccc2)cc1	Active	389 nM	Active
c1coc(C2CN/C(=N/c3ccc4c(c3)OCO4)N2)c1 (centres undefined)	–	1700 nM	–
CCNc1ccc(NC(=N)Nc2ccccc2)cc1	–	4900 nM	–
CCOc1ccc(NC(=N)NCCO)cc1	–	19100 nM	–
CC1CN/C(=N/c2ccc3c(c2)OCO3)N1 (centres undefined)	–	2340 nM	–

SMILES	Activity [1]	Ki [2]	Activity [3]
CCNc1ccc(NC(=N)NCCO)cc1	–	18600 nM	–
CCCNC(=N)Nc1ccc(N(C)C)cc1	Active	1120 nM	–
CCNc1ccc(/N=C2/NCC(c3ccco3)N2)cc1 (centres undefined)	–	2190 nM	–
N=C(NCc1ccco1)Nc1ccc2c(c1)OCO2	Active	1510 nM	–
N=C(NCCO)Nc1ccc2c(c1)CCCC2	–	1740 nM	–
CN(C)c1ccc(/N=C(/N)NCc2ccco2)cc1	Active	214 nM	Active
CCOc1ccc(/N=C2/NCC(C)N2)cc1 (centres undefined)	–	14100 nM	–
CCCNC(=N)Nc1ccc2c(c1)OCO2	–	15100 nM	–
N=C(NCc1ccco1)Nc1ccc2c(c1)CCCC2	Active	513 nM	–
CCOc1ccc(/N=C2/NCC(c3ccco3)N2)cc1 (centres undefined)	–	2630 nM	–
COC1(C2=NCCN2)COc2ccccc2O1 (centres undefined)	–	1.91 nM	–
CN(C)c1ccc(NC(=N)NCCO)cc1	Active	1860 nM	–
CCCNC(=N)Nc1ccc2c(c1)CCCC2	Active	676 nM	–
CN(C)c1ccc(/N=C2/NCC(c3ccco3)N2)cc1 (centres undefined)	–	1320 nM	–
CCCNC(=N)Nc1ccc(NCC)cc1	–	8320 nM	–
CCOc1ccc(/N=C(/N)NCc2ccco2)cc1	Active	1480 nM	–
